Source: PMC4650587 (Cell Research, 2014)
“Also recorded” adds a separate entry of the source. Where two headings read alike, the source gives them in different places. Each block holds one molecule with its values, some of them ahead of it.

Key:
[1] = test system: AMPK; settings: cited from earlier work
[2] = target: human α1β2γ1 AMPK (Homo sapiens, UniProt P54619); format: biochemical
[3] = test system: AID-αRIM / core AMPK(α1[395-550]-β2[187-272]-γ1); assay: AlphaScreen interaction between biotinylated core AMPK and His6GST-AID-αRIM; format: binding, human; settings: wild-type AID-αRIM; AMP 0.2 mM, ATP 1 mM
How it was run: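 Two-protein AlphaScreen pairing 100 nM His6-tagged protein on nickel acceptor beads with 100 nM biotin-tagged protein on streptavidin donor beads. Biotinylated core AMPK (α1[395-550]-β2[187-272]-γ1) was an avitag fusion biotinylated in E. coli by co-expressed BirA with 40 μM biotin. Reactions ran in 50 mM MOPS pH 7.4, 50 mM NaF, 50 mM CHAPS, 0.1 mg/ml BSA, 0.2 mM AMP, 1 mM ATP.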

[4] = test system: recombinant, E. coli-expressed AMPK; settings: cited from earlier work
[5] = target: CBM-KD interaction of AMPK; assay: AlphaScreen interaction between isolated biotin-CBM and His6-KD in trans; format: binding, human
How it was run: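 Biotin-CBM (β2[75-163] avitag, biotinylated in vivo) was split in two. One half was phosphorylated in trans by CaMKKβ-phosphorylated His6-KD (CBM:KD 50:1, 4 h, RT), then freed of KD by Ni column and size exclusion. 100 nM biotin-CBM on streptavidin donor beads was paired with 100 nM His6-KD on Ni acceptor beads. Buffer: 50 mM MOPS pH 7.4, 50 mM NaF, 50 mM CHAPS, 0.1 mg/ml BSA.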

[6] = test system: rat liver AMPK; settings: cited from earlier work
[7] = target: holo-AMPK; assay: AlphaScreen CBM-KD interaction in holo-AMPK; format: binding, human; settings: glycogen 0.5 mg/ml, cyclodextrin 2 mM
[8] = test system: human α1β2γ1 AMPK; assay: Radioactive kinase assay; format: biochemical; settings: phosphorylated AMPK; 1 mg/ml glycogen
[9] = target: T1, AMPK γ1(24-327), γ-subunit of the crystallised holo-AMPK (human, UniProt P54619 24-327); assay: crystal structure
T1 sequence (P54619 24-327): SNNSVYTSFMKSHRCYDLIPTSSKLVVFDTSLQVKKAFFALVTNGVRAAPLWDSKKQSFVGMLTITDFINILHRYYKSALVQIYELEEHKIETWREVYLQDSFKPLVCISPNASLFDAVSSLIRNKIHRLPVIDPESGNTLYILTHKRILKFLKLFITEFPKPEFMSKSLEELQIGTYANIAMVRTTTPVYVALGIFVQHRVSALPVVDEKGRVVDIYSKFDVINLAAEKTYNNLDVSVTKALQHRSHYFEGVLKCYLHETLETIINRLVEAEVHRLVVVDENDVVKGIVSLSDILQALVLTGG

[10] = target: T1, AMPK γ1(24-327), γ-subunit of the …; assay: crystal structure; remark: listed apart in the source

human α1β2γ1 AMPK (Homo sapiens, UniProt P54619), sequence (P54619 24-327, one chain of several): as the sequence (P54619 24-327) above
human α1β2γ1 AMPK (Homo sapiens, UniProt P54619), sequence (Q13131 20-559 partner, one chain of several): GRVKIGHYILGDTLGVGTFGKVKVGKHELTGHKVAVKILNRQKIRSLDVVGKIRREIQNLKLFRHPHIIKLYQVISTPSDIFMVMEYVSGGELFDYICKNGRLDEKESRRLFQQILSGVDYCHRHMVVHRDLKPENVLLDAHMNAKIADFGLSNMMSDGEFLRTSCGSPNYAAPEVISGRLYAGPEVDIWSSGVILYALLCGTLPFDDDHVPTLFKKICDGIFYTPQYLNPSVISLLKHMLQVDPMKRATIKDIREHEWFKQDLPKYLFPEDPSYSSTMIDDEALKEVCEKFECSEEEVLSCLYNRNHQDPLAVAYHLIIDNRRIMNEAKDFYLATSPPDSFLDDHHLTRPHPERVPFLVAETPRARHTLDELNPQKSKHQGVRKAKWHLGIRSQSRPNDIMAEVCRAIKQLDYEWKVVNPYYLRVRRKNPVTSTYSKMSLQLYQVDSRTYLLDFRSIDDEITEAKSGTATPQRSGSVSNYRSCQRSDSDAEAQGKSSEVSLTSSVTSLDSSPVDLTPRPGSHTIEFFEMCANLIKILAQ

Molecule: N#Cc1c(O)c2c(-c3ccc(-c4ccccc4O)cc3)csc2[nH]c1=O [A769662]
effect on kinase activity [1]: increase kinase activity

Molecule: Nc1ncnc2c1ncn2[C@@H]1O[C@H](COP(=O)(O)O)[C@@H](O)[C@H]1O [AMP]
change of luminescence signal, α-γ tagged AMPK ([2]; 2 μM AMP): doubled the luminescence signal
effect on AID-αRIM / core AMPK interaction signal [3]: increased

Molecule: Nc1ncnc2c1ncn2[C@@H]1O[C@H](COP(=O)(O)OP(=O)(O)OP(=O)(O)O)[C@@H](O)[C@H]1O [ATP]
change of luminescence signal, α-γ tagged AMPK ([2]; 1 mM ATP): decreased the signal by a factor of two
effect on AID-αRIM / core AMPK interaction signal [3]: decreased

Molecule: Cc1ccc(Oc2nc3cc(-c4ccc5c(ccn5C)c4)c(Cl)cc3[nH]2)cc1C(=O)O [compound 991]
effect on kinase activity [1]: increase kinase activity

Molecule: OC[C@H]1O[C@@H]2O[C@H]3[C@H](O)[C@@H](O)[C@@H](O[C@H]4[C@H](O)[C@@H](O)[C@@H](O[C@H]5[C@H](O)[C@@H](O)[C@@H](O[C@H]6[C@H](O)[C@@H](O)[C@@H](O[C@H]7[C@H](O)[C@@H](O)[C@@H](O[C@H]8[C@H](O)[C@@H](O)[C@@H](O[C@H]1[C@H](O)[C@H]2O)O[C@@H]8CO)O[C@@H]7CO)O[C@@H]6CO)O[C@@H]5CO)O[C@@H]4CO)O[C@@H]3CO [cyclodextrin, β-cyclodextrin hydrate]
effect on catalytic activity of recombinant AMPK [4]: mildly inhibit
effect on CBM-KD interaction signal ([5]; non-phosphorylated CBM, cyclodextrin 2 mM): greatly reduced the interaction; also recorded: strongly reduced the interaction
effect on CBM-KD interaction signal ([5]; phosphorylated CBM, cyclodextrin 2 mM): mildly; also recorded: only weakly reduced the interaction
effect on activity of immunoprecipitated native rat liver AMPK [6]: more substantially inhibit
effect on AlphaScreen signal of holo-AMPK (CBM-KD) ([7]; phosphorylated AMPK): smaller decrease

Further lines, with some results ahead:

effect on CBM-KD interaction signal ([5]; phosphorylated and non-phosphorylated CBM, glycogen 0.5 mg/ml): almost abolished this interaction
effect on AMPK catalytic activity [8]: failed to detect an effect
effect on AlphaScreen signal of holo-AMPK (CBM-KD) ([7]; non-phosphorylated AMPK): significant (P < 0.01) signal decrease
effect on AlphaScreen signal of holo-AMPK (CBM-KD) ([7]; phosphorylated AMPK): smaller decrease
Molecule: glycogen
effect on catalytic activity of recombinant AMPK [4]: mildly inhibit
effect on activity of immunoprecipitated native rat liver AMPK [6]: more substantially inhibit
effect on activity of purified rat liver AMPK ([6]; purified rat liver AMPK): did not detect an effect

binding result [9]: binds
B1: phosphorylated AMPK β2(76-272), β-subunit of the crystallised phosphorylated holo-AMPK (domain or fragment)
chain: ARPTVIRWSEGGKEVFISGSFNNWSTKIPLIKSHNDFVAILDLPEGEHQYKFFVDGQWVHDPSEPVVTSQLGTINNLIHVKKSDFEVFDALKLDSMESSETSCRDLSSSPPGPYGQEMYAFRSEERFKSPPILPPHLLQVILNKDTNISCDPALLPEPNHVMLNHLYALSIKDSVMVLSATHRYKKKYVTTLLYKPI
modifications: phosphoserine at 108 (autophosphorylated)

binding result [10]: binds
B2: non-phosphorylated AMPK β2(76-272), β-subunit of the crystallised non-phosphorylated holo-AMPK (domain or fragment)
chain: B1 chain
